Columns and labels:
[1] = target: Serine/threonine-protein kinase PLK2 (Homo sapiens, UniProt Q9NYY3); assay: Inhibition of PLK2 (unknown origin) by FRET-based homogenous assay
[2] = target: Serine/threonine-protein kinase PLK3 (Homo sapiens, UniProt Q9H4B4); assay: Inhibition of PLK3 (unknown origin) by FRET-based homogenous assay
[3] = target: T1, Serine/threonine-protein kinase PLK4 (Homo sapiens, UniProt O00444); assay: Inhibition of GST-tagged human PLK4 (1-391 residues) phosphorylation by ELISA
T1 sequence (O00444 whole entry): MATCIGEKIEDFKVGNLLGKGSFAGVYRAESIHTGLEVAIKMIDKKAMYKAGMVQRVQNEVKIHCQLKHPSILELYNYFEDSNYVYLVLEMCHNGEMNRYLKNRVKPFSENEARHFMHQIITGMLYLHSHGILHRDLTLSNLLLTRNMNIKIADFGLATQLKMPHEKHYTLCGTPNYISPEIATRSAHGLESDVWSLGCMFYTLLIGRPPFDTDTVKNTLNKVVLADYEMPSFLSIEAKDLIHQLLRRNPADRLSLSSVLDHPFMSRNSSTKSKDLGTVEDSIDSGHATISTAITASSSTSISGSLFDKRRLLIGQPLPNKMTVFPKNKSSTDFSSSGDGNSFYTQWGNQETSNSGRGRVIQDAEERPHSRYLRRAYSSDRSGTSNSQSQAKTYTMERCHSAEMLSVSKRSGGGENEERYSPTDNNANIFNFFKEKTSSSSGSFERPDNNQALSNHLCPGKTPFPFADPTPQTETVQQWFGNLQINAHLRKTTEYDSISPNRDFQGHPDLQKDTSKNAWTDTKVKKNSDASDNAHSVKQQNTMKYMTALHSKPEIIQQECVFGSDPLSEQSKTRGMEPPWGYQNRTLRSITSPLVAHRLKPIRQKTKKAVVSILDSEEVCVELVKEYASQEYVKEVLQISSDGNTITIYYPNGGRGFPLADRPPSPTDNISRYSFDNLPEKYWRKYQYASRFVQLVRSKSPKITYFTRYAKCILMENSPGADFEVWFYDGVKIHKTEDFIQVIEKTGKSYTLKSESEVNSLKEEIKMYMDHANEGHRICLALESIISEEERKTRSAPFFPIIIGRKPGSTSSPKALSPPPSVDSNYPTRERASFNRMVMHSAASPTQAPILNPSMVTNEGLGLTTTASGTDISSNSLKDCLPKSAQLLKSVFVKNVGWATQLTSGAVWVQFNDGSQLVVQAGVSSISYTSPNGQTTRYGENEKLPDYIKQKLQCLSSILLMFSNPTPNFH

MDA-MB-468 = assay: Growth inhibition of human MDA-MB-468 cells after 5 days by SRB assay; type: functional; conditions: MDA-MB-468, 120 h
[4] = Cmax in SCID mouse at 25 mg/kg, ip; type: ADME, organism-based; parameters: dose 25 mg/kg, route intraperitoneal; conditions: in vivo
Outline: (§1)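 Mice were dosed at 25 mg/kg by the IP or the PO route. Drug levels were measured in plasma, and Cmax (µg/mL) and AUC (µg h/mL) were derived for each route.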

[5] = AUC in SCID mouse at 25 mg/kg, ip; type: ADME, organism-based; parameters: dose 25 mg/kg, route intraperitoneal; conditions: plasma; outline: as §1
[6] = Cmax in SCID mouse at 25 mg/kg, po; type: ADME, organism-based; parameters: dose 25 mg/kg, route oral; conditions: in vivo; outline: as §1
[7] = AUC in SCID mouse at 25 mg/kg, po; type: ADME, organism-based; parameters: dose 25 mg/kg, route oral; conditions: plasma; outline: as §1
[8] = Antitumor activity against human HCT116 cells xenografted in SCID mouse assessed as tumor growth inhibition at 12.5 mg/kg, ip qd for 18 days; type: functional; conditions: HCT-116, ip, 432 h, route intraperitoneal, read-out: TGI
Outline: (§2)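 Mice bore HCT116 tumour xenografts. Arms were dosed IP at 12.5 or 25 mg/kg QD, or at 12.5 mg/kg BID. The reference arm received 5-fluorouracil IP at 15 mg/kg daily. Tumour volume was compared with a negative control group to give percent tumour growth inhibition. Body weight was monitored in all arms.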

[9] = Antitumor activity against human HCT116 cells xenografted in SCID mouse assessed as tumor growth inhibition at 25 mg/kg, ip qd for 18 days; type: functional; conditions: HCT-116, ip, 432 h, route intraperitoneal, read-out: TGI; outline: as §2
[10] = Antitumor activity against human HCT116 cells xenografted in SCID mouse assessed as tumor growth inhibition at 12.5 mg/kg, ip bid for 18 days; type: functional; conditions: HCT-116, ip, 432 h, route intraperitoneal, read-out: TGI; outline: as §2
Mus musculus [11] = assay: Toxicity in SCID mouse assessed as body weight loss at 12.5 mg/kg, ip qd for 18 days; type: organism-based; parameters: dose 12.5 mg/kg, route intraperitoneal; conditions: in vivo, 432 h; outline: as §2
Mus musculus [12] = assay: Toxicity in SCID mouse assessed as body weight loss at 12.5 mg/kg, ip bid for 18 days; type: organism-based; parameters: dose 12.5 mg/kg, route intraperitoneal; conditions: in vivo, 432 h; outline: as §2
Mus musculus [13] = assay: Toxicity in SCID mouse assessed as body weight loss at 15 mg/kg, ip qd for 5 days; type: organism-based; parameters: dose 15 mg/kg, route intraperitoneal; conditions: in vivo, 120 h; outline: as §2
Mus musculus [14] = assay: Toxicity in SCID mouse assessed as mortality at 25 mg/kg, ip bid for 18 days; type: organism-based; parameters: dose 25 mg/kg, route intraperitoneal; conditions: in vivo, 432 h
HCT-116 = assay: Antitumor activity against human HCT116 cells xenografted in SCID mouse assessed as tumor growth inhibition administered ip qd for 18 days; type: functional, organism-based; outline: as §2

Sequence of Serine/threonine-protein kinase PLK2 (Q9NYY3 whole entry): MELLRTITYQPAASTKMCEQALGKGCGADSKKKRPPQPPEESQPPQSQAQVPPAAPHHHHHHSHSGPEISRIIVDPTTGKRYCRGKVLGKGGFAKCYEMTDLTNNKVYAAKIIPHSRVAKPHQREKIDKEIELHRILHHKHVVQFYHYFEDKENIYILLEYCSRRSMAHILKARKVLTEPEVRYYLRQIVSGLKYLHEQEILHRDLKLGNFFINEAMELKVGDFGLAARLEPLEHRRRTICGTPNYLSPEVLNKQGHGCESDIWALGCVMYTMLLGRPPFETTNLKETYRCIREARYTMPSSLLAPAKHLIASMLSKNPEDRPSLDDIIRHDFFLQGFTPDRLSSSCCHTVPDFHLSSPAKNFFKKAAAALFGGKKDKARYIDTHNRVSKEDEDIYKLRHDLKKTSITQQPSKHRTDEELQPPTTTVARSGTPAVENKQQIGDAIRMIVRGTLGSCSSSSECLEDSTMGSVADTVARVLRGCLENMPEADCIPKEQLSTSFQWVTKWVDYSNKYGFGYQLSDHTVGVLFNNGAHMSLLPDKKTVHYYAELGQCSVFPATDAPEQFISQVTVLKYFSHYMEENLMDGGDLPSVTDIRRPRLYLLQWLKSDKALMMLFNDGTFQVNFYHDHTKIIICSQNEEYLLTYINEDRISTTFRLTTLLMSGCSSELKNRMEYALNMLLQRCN
Sequence of Serine/threonine-protein kinase PLK3 (Q9H4B4 whole entry, the tested form may be a part): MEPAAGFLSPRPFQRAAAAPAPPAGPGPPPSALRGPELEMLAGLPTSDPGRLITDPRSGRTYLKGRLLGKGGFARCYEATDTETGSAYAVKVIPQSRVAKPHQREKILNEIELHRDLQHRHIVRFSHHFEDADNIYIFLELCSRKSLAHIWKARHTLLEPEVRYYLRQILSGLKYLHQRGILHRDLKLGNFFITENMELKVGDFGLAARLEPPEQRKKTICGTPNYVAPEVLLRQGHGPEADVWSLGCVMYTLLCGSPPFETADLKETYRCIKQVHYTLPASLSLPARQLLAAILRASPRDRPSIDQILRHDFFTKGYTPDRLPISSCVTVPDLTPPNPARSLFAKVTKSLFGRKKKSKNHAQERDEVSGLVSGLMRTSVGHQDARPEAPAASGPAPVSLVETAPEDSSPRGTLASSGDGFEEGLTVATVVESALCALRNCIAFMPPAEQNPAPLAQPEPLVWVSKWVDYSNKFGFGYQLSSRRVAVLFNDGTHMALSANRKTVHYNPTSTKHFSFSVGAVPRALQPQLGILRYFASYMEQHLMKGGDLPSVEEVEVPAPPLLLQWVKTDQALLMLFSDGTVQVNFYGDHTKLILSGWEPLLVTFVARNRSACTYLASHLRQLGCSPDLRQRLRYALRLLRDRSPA

| IC50 [1] | IC50 [2] | SMILES | IC50 [3] | GI50 (MDA-MB-468) | Cmax [4] | AUC [5] | Cmax [6] | AUC [7] | inhibition in vivo at 12.5 mg/kg [8] | inhibition in vivo at 25 mg/kg [9] | inhibition in vivo at 12.5 mg/kg [10] | Activity (Mus musculus [11]) | Activity (Mus musculus [12]) | Activity (Mus musculus [13]) | Activity (Mus musculus [14]) | TGI (HCT-116) |
| --- | --- | --- | --- | --- | --- | --- | --- | --- | --- | --- | --- | --- | --- | --- | --- | --- |
| 10 µM | > 50 µM | NS(=O)(=O)c1cccc(-c2n[nH]c3ccc(NC(=O)C(c4ccsc4)N4CCCC4)cc23)c1 (racemic) | 0.089 µM | 0.09 µM | – | – | – | – | – | – | – | – | – | – | – | – |
| – | – | CCc1ccccc1C(C(=O)Nc1ccc2[nH]nc(-c3cccc(S(N)(=O)=O)c3)c2c1)N(C)C (racemic) | 0.083 µM | 0.66 µM | 4800 ng/mL | 3000 ng·h/mL | 130 ng/mL | 140 ng·h/mL | 10% | 66% | 46% | Non-toxic | Non-toxic | Non-toxic | Toxic | Dose-dependent effect |

— ChEMBL document CHEMBL3352261, “Discovery of inhibitors of the mitotic kinase TTK based on N-(3-(3-sulfamoylphenyl)-1H-indazol-5-yl)-acetamides and carboxamides” (Bioorg Med Chem, 2014)
